Results as given in PubChem BioAssay AID651775 (Broad Institute, 2012).

Test system: SK-MEL-5 TRPM1 promoter luciferase, 24 h
Assay: MITF transcriptional reporter enhancement – cell-based, SK-MEL-5, luciferase, dry powder, dose response (AID 651775)
In short: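 Buffer or medium: Phenol red-free DMEM plus 10% heat-inactivated FBS | Test system: TRPM1 promoter-luciferase reporter stably expressed in SK-MEL-5 melanoma cells | Input: 2000 cells per well | Times: Compound added day after seeding, 24 h exposure at 37 °C | Measured by: SteadyGlo luciferase luminescence after 5 min room-temperature incubation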

Compound | AC40 [nM]
COC(=O)C(C)N1C(=O)S/C(=C/c2cc(C)n(C(C)C)c2C)C1=O (stereo not drawn) | 541
COc1ccc(C(=O)NCCn2ccc3ccccc32)cc1 | 531
C=CCNc1nc(-c2ccc(Cl)cc2)cs1 | 219
O=C(Oc1ccc2ccccc2c1Cl)N1CCCCCC1 | 113
COc1cc(/C=N/O)ccc1OCc1ccccc1Cl | 180
COc1ccc(NC(=O)c2ccc3[nH]c(C)c(C)c3c2)cc1 | 1930
c1ccc(CSc2ccc(-c3ccc4c(c3)OCO4)nn2)cc1 | 974
CSc1nc2ccc(NC(=O)c3cccs3)cc2s1 | 465
O=C(NCCc1cccs1)c1ccc(Cl)c(Cl)c1 | 615
Cc1nn2c(-c3ccccc3)ccnc2c1-c1ccccc1 | 824
CC(=O)Nc1nnc(COc2ccc(Cl)cc2)s1 | 589
O=C(Nc1cccc(F)c1)NC1CCCCCCC1 | 984
Cc1ccc(NC(=O)c2ccc3ccccc3n2)cc1S(=O)(=O)N(C)C | 462
C/C(=N\OCc1ccc(C#N)cc1)c1ccc(S(=O)(=O)N(C)C)cc1 | 7800
Cc1cc2ncc(-c3ccc(Cl)cc3)c(N)n2n1 | 1770
CC(C)(C)C(=O)N1CCN(c2nc3ccccc3s2)CC1 | 912
c1ccc2c(Nc3nnc(-c4ccncc4)s3)cccc2c1 | 1130
Fc1ccccc1COc1ccc(C(=S)N2CCCC2)cc1 | 1320
COc1cccc(NC(=O)C(=O)NCCC2CCCCN2S(=O)(=O)c2cccs2)c1 (stereo not drawn) | 2070
CCN(CC)c1ccc(Nc2nc(-c3cccnc3)cs2)cc1 | 515
Cc1ccc(C(=O)Nc2cccc(O)c2)cc1S(=O)(=O)N1CCCCCC1 | 1010
c1ccc(-c2ccc(-c3cnc4n3CCCCC4)cc2)cc1 | 2290
CCCN(CCC)c1ncnc2c1cnn2-c1ccc(OC)cc1 | 39
